SUMO1-SIM PPI – SUMO1-SIM interaction modulation. inhibition, % at 20 µM. actives 0.33% (n = 360,000). AID 602429. SUMO1 binding to a labelled peptide, TR-FRET, 1 h; in the data active = inhibition above about 37%
Target sequence (P63165 whole entry, looked up): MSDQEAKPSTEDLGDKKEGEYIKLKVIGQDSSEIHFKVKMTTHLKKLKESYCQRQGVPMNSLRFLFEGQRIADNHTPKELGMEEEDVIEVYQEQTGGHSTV
Scp-1 inhibitor – inhibitors of human Scp-1 phosphatase. actives 0.88% (n = 340,000). Recombinant Scp1, phosphopeptide, malachite green phosphate absorbance. inhibition, % at 20 µM. AID 493091. Q9GZU7;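 active = inhibition above about 50% at 20 µM, limit read from the data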;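 also: plate controls were DMSO wells with enzyme for no effect and wells lacking enzyme for full effect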
Target sequence (Q9GZU7 76-261 limits assumed): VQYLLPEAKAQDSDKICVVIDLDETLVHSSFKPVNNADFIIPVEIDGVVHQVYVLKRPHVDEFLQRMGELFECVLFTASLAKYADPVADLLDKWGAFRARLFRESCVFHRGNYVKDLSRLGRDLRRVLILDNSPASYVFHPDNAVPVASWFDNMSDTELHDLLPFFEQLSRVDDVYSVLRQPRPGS
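Incubation: 45 min enzyme reaction at room temperature / System: truncated SCP-1 phosphatase (76-261aa) / Reagent: Phospho 17-mer peptide substrate / Buffer or medium: Acidic Tris acetate buffer with magnesium and detergent / Signal: absorbance at 630 nm / Doses: one concentration, 20 µM, with 1.0% DMSO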
STEP inh – blocks human striatal-enriched tyrosine phosphatase. P54829. recombinant STEP, OMFP fluorogenic substrate, fluorescence. inhibition, % at 20 µM. actives 0.25% (n = 360,000). AID 588621;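 active = inhibition at 20 µM, scaled per plate between control wells, above about 37%, limit read from the data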;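 also: 0% = DMSO with enzyme and substrate and 100% = substrate only without enzyme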
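System: isolated STEP enzyme; schedule: 20 min enzyme reaction at room temperature, protected from light; medium: Bis-Tris buffer pH 6.0, 2.5 mM DTT, 0.005% Tween 20; signal: fluorescence, 480/540 nm; dosing: single compound dose of 20 µM, 1% DMSO final; also added: OMFP substrate, 25 µM final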
DNMT1 inh – inhibitors of human DNMT1. AID 588458. inhibition (reported as % activation of signal), % at 10 µM. DNMT1 molecular beacon, Hinp1I cleavage, fluorescence. P26358. actives 0.83% (n = 360,000); in the data active = inhibition above about 50%
LMPTP block – LMPTP (human) inhibition; inhibition, % at 20 µM; actives 0.22% (n = 360,000); recombinant LMPTP-A, OMFP fluorogenic substrate, fluorescence intensity;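 active = compounds that cut the enzyme signal by at least half of the control window in the single-dose screen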;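 also: plate controls were DMSO wells with enzyme plus substrate for no effect and substrate without enzyme for full effect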
Target sequence (P24666 whole entry, looked up): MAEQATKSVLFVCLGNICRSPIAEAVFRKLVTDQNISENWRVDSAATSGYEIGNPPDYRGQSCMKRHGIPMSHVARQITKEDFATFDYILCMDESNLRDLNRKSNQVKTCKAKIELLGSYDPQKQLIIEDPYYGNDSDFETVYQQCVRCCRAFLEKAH
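Test system: LMPTP-A phosphatase enzyme. Amount: LMPTP-A at 0.625 nM final in the reaction. Reagent: OMFP substrate, 400 µM final. Times: 50 min at room temperature. Signal: endpoint fluorescence intensity from OMFP dephosphorylation. Read-out basis: % inhibition. Benchmarks: no-enzyme and uninhibited controls.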
Scp1 confirm – Scp-1 (human) inhibition, single-dose confirmed | shares compounds with Scp-1 inhibitor | recombinant SCP-1 catalytic domain, phosphate release, malachite green absorbance | inhibition, % at 20 µM | actives 61% (n = 2,500);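 also: plate controls were DMSO with enzyme for no effect and buffer wells lacking enzyme for full effect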
MG interference – colorimetric interference in Scp-1 counter-screen | shares compounds with Scp-1 inhibitor | Colorimetric interference counterscreen, malachite green absorbance 630 nm | apparent inhibition (interference), % at 20 µM | 2,500 tested, under 10 active | AID 540313;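 also: compounds added after enzyme reaction finished so only phosphate colour detection is probed; plate controls were DMSO wells with completed Scp-1 reaction for no effect and substrate wells lacking enzyme for full effect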
Scp1 DSF – binds human Scp-1, shifting its melting temperature. thermal shift relative to vanadate control, % at 40 µM. Recombinant SCP1, Sypro Orange thermal shift Tm. actives 25% (n = 1,500). AID 540329. shares compounds with Scp-1 inhibitor;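 active = substances whose mean melting-temperature shift, as a percentage of the reference inhibitor's shift, reaches about 5.3%, limit read from the data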;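 also: 0% = Tm of DMSO wells and 100% = Tm with sodium orthovanadate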
DNMT1 interf DR – shows spectral interference in the DNMT1 beacon assay; shares compounds with DNMT1 inh; molecular beacon fluorescence, spectral interference counter-screen; 200 tested, under 10 active; IC50, µM; call rule not given here
DNMT1 inh conf – confirmation of human DNMT1 inhibitors. shares compounds with DNMT1 inh. DNMT1 molecular beacon HinP1I cleavage, fluorescence. inhibition, % at 10 µM. actives 8% (n = 2,300);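 active = average inhibition of at least 30% in the single-concentration confirmation test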
DNMT1 interf – shows spectral interference in the DNMT1 beacon assay; shares compounds with DNMT1 inh; DNMT1 molecular beacon spectral interference counterscreen, fluorescence 485/520; activation (fluorescence interference), % at 10 µM; actives 1% (n = 2,300); AID 602387;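 active = activation of at least 30% at 10 µM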;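 also: DNMT1 catalytic domain with a HinP1I cleavage step and a FAM/dabcyl DNA beacon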
The depositor's hits bear a star; . = no result shown. Most compounds without a hit are left out; they make up all but 1.8% or so of the library.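 The calls were made as follows, unless noted: active = inhibition of at least 30% at 20 µM; inactive = the rest.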

SMILES | SUMO1-SIM PPI | Scp-1 inhibitor | STEP inh | DNMT1 inh | LMPTP block | Scp1 confirm | MG interference | Scp1 DSF | DNMT1 inh conf | DNMT1 interf | others
COc1ccc2c(=O)c3c(=O)n(Cc4ccco4)c(-c4ccco4)nc3oc2c1 | 13 | 92* | 20 | 86* | 47 | 74* | -2 | 4 | 4 | 2
Cc1ccc(C(=O)OCC(=O)NCc2cccs2)s1 | 3 | -6 | 2 | 1 | -1 | . | . | . | . | .
COc1ccc(NC(=O)/C(C#N)=C/c2ccc(Br)o2)cc1 | 1 | 77* | 6 | 99* | 23 | 56* | -14 | 5.5* | 1 | 1
COC(=O)c1cc(NC(=O)Cc2cccs2)cc(C(=O)OC)c1 | 3 | 76* | 21 | 58* | 48 | 65* | -18 | 6.3* | 7 | -2
COc1ccc(NC(=O)CSc2ccc3nnc(-c4ccccn4)n3n2)c(OC)c1 | 5 | -5 | -2 | 1 | 0 | . | . | . | . | .
CCCS(=O)(=O)NC(=O)C1(C)CCN(C(=O)c2ccccc2OC(F)(F)F)C1 (configuration not stated) | -3 | . | -3 | 5 | -2 | . | . | . | . | .
CC(C)(CS(=O)(=O)[O-])NC(=O)CC[N+](C)(C)CCO | 28 | 60* | 52* | 116* | -2 | 43* | -13 | -11 | 86* | 6 | DNMT1 interf DR=>99
Cc1cccc(C)c1NC(=O)C1CCCN1S(=O)(=O)c1ccc2c(c1)n(C)c(=O)c(=O)n2C (configuration not stated) | -2 | -4 | 1 | 1 | -3 | -14 | -18 | . | . | .
Cc1ccc(CNC(=O)Nc2ccccc2)n1C | -6 | -2 | 1 | -2 | 0 | . | . | . | . | .
Cc1ccc(Cl)cc1N1CCN(C(=O)CN(c2ccccc2)S(=O)(=O)N(C)C)CC1 | 6 | 68* | 23 | 65* | 24 | 70* | -11 | -11 | 3 | 1
O=C(COC(=O)c1n[nH]c(=O)c2ccccc12)Nc1ccccc1F | -2 | 0 | -1 | 0 | -1 | . | . | . | . | .
Cc1ccccc1NP1(=O)OCCCN1Cc1ccccc1Cl (configuration not stated) | -3 | -13 | -4 | 2 | -1 | . | . | . | . | .
N#CC12C(=O)NC(=O)C1(C#N)C21CCCC1 (configuration not stated) | -2 | 4 | 0 | 33 | -1 | . | . | . | . | .
Cc1cc(C(=O)O)ccc1-c1ccc(/C=C2\NC(=O)N(Cc3ccc(F)cc3)C2=O)o1 | 29 | 73* | 9 | 64* | 9 | 65* | -6 | 9.4* | 20 | 0
CC1(C)CC(=O)N(c2ccc(Cl)c(Cl)c2)C(=O)C1 | -2 | -6 | -5 | -1 | -1 | . | . | . | . | .
Cc1cccc(N2CCN(S(=O)(=O)c3ccc4c(c3)C(C)(C)C(=O)N4C)CC2)c1C | 1 | 85* | 6 | 76* | 6 | 69* | -7 | -2 | 7 | 1
O=C(O)c1ccc2c(c1)SC1=NS(=O)(=O)CCN12 | -3 | -4 | 2 | 3 | -1 | . | . | . | . | .
CC(C)C[C@H]1CNC(=O)C(=O)N1C[C@H]1CCCN1C[C@H](CC(C)C)N1C[C@H](Cc2ccccc2)N(CCc2ccccc2)C(=O)C1=O | 0 | . | -2 | -9 | 1 | . | . | . | . | .
Cc1ccc(S(=O)(=O)c2cc3c(=O)n4ccccc4nc3n(Cc3ccco3)c2=N)cc1 | 4 | 66* | 5 | 69* | 25 | 14 | 5 | . | 1 | -2
